# RGS4 act – potentiators or activators of RGS4. AID 463111. B-score at 10 µM. HEK293 M3R/inducible RGS4, carbachol calcium flux Fluo4; active compounds read low. actives 0.92% (n = 310,000);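 active = B-score of the integrated calcium signal more than 4 SD below the library mean, with starting fluorescence not abnormally high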;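 note: negative B-score means reduced calcium response which marks RGS4 activation or potentiation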
#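 Reagent: ECmax carbachol challenge; Test system: M3R-expressing HEK293 line, RGS4 induced by doxycycline; Schedule: overnight RGS4 induction, 30 min dye load 37 °C, 20 min compound RT; Detection: calcium dye Fluo4 fluorescence; Read-out: Agonist-evoked peak-minus-minimum fluorescence over baseline, integrated ratio, B score.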
# MrgX1 agonist – agonists of human MrgX1 receptor. MrgX1-HEK293 cells, Fluo-4 calcium fluorescence, agonist mode; active compounds read high. B-score at 10 µM. AID 588627. Q96LB2. actives 0.44% (n = 310,000);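 active = calcium response B-score plate-corrected fluorescence ratio at least 3 library SD, with starting fluorescence B-score inside 5 SD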
# Target sequence (Q96LB2 whole entry, looked up): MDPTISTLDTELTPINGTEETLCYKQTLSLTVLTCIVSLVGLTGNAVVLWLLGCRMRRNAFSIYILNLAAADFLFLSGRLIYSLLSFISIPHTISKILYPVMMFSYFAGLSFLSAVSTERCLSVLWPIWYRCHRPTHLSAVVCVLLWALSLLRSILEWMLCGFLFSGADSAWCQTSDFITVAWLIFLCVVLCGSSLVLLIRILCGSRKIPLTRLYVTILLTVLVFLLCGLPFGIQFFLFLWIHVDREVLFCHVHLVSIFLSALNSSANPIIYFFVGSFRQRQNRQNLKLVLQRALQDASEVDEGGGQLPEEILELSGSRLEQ
#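 Assay system: stable human MrgX1 HEK293 cell line. Quantity: 15,000 cells per well. Schedule: cells plated overnight, dye loaded 0.5 h 37 °C, 0.5 h room temperature. Detection: Fluo-4 NW calcium-flux fluorescence, kinetic read. Read-out basis: peak-minus-minimum fluorescence over baseline, converted to B scores. Control set: positive and negative control wells on each plate.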
# RGS4 block – human RGS4 inhibition; P49798; HEK293 M3R/RGS4 inducible, Fluo-4 calcium flux; active compounds read high; triggered by carbachol at its EC20; B-score at 10 µM; actives 0.45% (n = 310,000); AID 463165;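 active = B-score, a plate-corrected calcium signal, over three deviations above library mean, with baseline fluorescence within five deviations of library mean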;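 note: RGS4 expression induced by doxycycline in cells with stable M3 receptor; B-score is computed from the integrated fluorescence ratio over baseline after carbachol; higher B-score means a larger calcium signal and so more RGS4 inhibition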
# Target sequence (P49798 whole entry, looked up): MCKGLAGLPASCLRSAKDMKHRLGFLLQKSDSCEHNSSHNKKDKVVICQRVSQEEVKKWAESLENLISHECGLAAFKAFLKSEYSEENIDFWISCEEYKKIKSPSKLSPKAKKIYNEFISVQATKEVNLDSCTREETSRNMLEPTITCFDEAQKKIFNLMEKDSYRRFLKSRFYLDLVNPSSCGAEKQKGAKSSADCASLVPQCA
# MrgX1 antagonist – antagonists of human MrgX1 receptor; B-score at 10 µM; Q96LB2; MRGX1-HEK293 calcium flux, Fluo-4, BAM8-22 antagonism; active compounds read low; actives 1.3% (n = 310,000);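 active = calcium-response B-score plate-corrected more than 3 library SD below zero, starting fluorescence within 5 deviations, no agonist response on first addition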;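 note: peak minus trough fluorescence over baseline after final BAM8-22 challenge near maximal dose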
# MrgX1 allo act – allosterically activates human MrgX1 receptor signaling; Q96LB2; MrgX1-HEK293, Fluo-4 calcium flux, FDSS; active compounds read high; B-score at 10 µM; actives 0.63% (n = 310,000);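 active = plate-corrected calcium response at least 3 library SD above typical, normal starting fluorescence, not activating the receptor alone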;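 note: compound read alongside a low EC10 to EC30 dose of BAM8-22 agonist; peak minus trough fluorescence over baseline measured at the second addition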
# MrgX1 PAM conf – reconfirmed allosteric activator of human MrgX1 receptor; AID 602413; actives 13% (n = 1,200); MrgX1-HEK293, Fluo-4 calcium fluorescence, FDSS; activation (ratio percentage), % at 10 µM; shares compounds with MrgX1 allo act;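 active = ratio at least 3 SD above the weak peptide control, stable starting fluorescence, no direct agonism earlier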;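 note: compound followed by low BAM8-22 agonist challenge near EC20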
# HEK293 Ca flux – MrgX1 antagonist counter-screen hit in parental HEK293 cells; actives 2% (n = 4,000); Fluo-4 calcium fluorescence, FDSS; fluorescence ratio F(max-min)/F0 at 10 µM; shares compounds with MrgX1 antagonist; AID 624111;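 active = duplicate-averaged calcium fluorescence ratio at least three times the standard deviation of buffer wells, a nonspecific response in parental cells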
# HEK293 Ca counter – MrgX1 allosteric activator counter-screen hit in parental HEK293 cells. fluorescence ratio F(max-min)/F0 at 10 µM. shares compounds with MrgX1 antagonist. actives 0.4% (n = 4,000). parental HEK293 calcium flux, Fluo-4 fluorescence ratio; active compounds read high. AID 624114;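 active = calcium fluorescence ratio, averaged over duplicates, at least 3 SD of the buffer-well ratio, meaning a nonspecific response in receptor-free cells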;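 note: untransfected parental HEK293 lacking MrgX1 used as counterscreen for MrgX1 allosteric activators; fluorescence change taken during the second addition on a kinetic imager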
# HEK293 Ca cntr2 – counter-screen for MrgX1 activators: effect in parental HEK293 cells; fluorescence ratio F(max-min)/F0 at 10 µM; Fluo-4 calcium fluorescence (FDSS); active compounds read high; actives 8.7% (n = 4,000); shares compounds with MrgX1 antagonist;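 active = calcium fluorescence ratio at least three times the spread of buffer wells, meaning a non-specific response in parental cells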
# Starred values were filed as active, the others as inactive; i = inactive; · = no result shown. Rows were chosen to be rich in hits. Some 3.5% of all compounds tested hit in one or more screens of this group.
SMILES,RGS4 act,MrgX1 agonist,RGS4 block,MrgX1 antagonist,MrgX1 allo act,MrgX1 PAM conf,HEK293 Ca flux,HEK293 Ca counter,HEK293 Ca cntr2
O=C(Cc1ccc([N+](=O)[O-])cc1)N/N=C/c1ccccc1F,i,i,i,i,i,·,·,·,·
COc1cccc(C(c2c(C)[nH]n(-c3ccccc3)c2=O)c2c(C)[nH]n(-c3ccccc3)c2=O)c1O,i,i,i,i,i,·,·,·,·
Cc1c(Cl)cccc1NC(=O)CC1NCCNC1=O (stereo not given),i,i,i,i,13*,i,i,i,i
Cc1c(C(C)(C)C)c(C=S)n2ccccc12,i,i,i,i,8.5*,i,i,i,i
CC12CCC3(CO)COC(c4ccccc4O1)C2C3 (stereo not given),i,i,i,i,i,·,·,·,·
CNc1ccccc1C(C)(C)c1cn(-c2ccc([N+](=O)[O-])cc2)nn1,i,i,i,i,i,·,·,·,·
CC(=O)Nc1ccc(S(=O)(=O)NCCN2CCNC2=O)cc1Cl,i,i,i,i,i,·,·,·,·
COc1ccccc1C1c2ccc3ccccc3c2Oc2ncn(CCCO)c(=N)c21 (stereo not given),i,i,i,i,i,·,·,·,·
Cc1sc2ncnc(NCCCO)c2c1C,i,i,i,i,i,·,·,·,·
O=C(CCS(=O)(=O)c1ccccc1)N(CCCN1CCOCC1)c1nc2ccc(F)cc2s1,i,i,i,i,i,·,·,·,·
Cn1cnnc1Sc1ccc(C(=O)NCCC(c2ccccc2)c2ccccc2)cc1[N+](=O)[O-],i,i,i,i,i,·,·,·,·
COCc1ccc(CN2CCC(N3CCC(C(=O)N4CCCC4)CC3)CC2)o1,i,i,i,i,8.9*,i,i,i,i
O=C(Nc1nnc(-c2ccccc2Cl)o1)c1ccc(S(=O)(=O)N2CCCCCC2)cc1,i,i,i,i,8.6*,i,i,i,i
O=C(CSc1ccc(-c2ccncc2)nn1)N1CCCC1,i,i,i,i,13*,i,i,i,i
CC1(C)CC(=O)C=C(Nc2ccc(C(=O)O)c(O)c2)C1,i,i,i,i,i,·,·,·,·
C=CCn1c2ccccc2n2nc(C)c(=O)nc12,i,i,i,i,i,·,·,·,·
CN(Cc1ccccc1)Cc1nc2c(c(=O)n(C)c(=O)n2C)n1CCCc1ccccc1,i,i,i,i,8.1*,i,i,i,i
Cc1nonc1OCCn1c([N+](=O)[O-])cnc1C,i,i,i,i,i,·,·,·,·
Cc1ccc(-c2csc(NC(=O)C3CC=CCC3C(=O)O)c2C(=O)OC(C)C)cc1 (stereo not given),i,i,i,i,7.3*,i,i,i,i
COC(=O)c1cc(C#N)c(SCc2ccccc2)nc1C,i,i,i,i,6.9*,i,i,i,i
O=C(Nc1nc2ccccc2[nH]1)c1ccc(Cl)cc1,i,i,i,i,i,·,·,·,·
Cc1ccc(N(C)S(=O)(=O)c2c[nH]c3ccc([N+](=O)[O-])cc23)cc1,i,i,i,i,i,·,·,·,·
COC(=O)Cn1cc(C(=O)C(C)(C)C)c2ccccc21,i,i,i,i,i,·,·,·,·
COc1cccc(C2NC(=O)N(CCCC(=O)O)C(C)=C2C(=O)OCc2ccccc2)c1 (stereo not given),i,i,i,i,i,·,·,·,·
CC1(C)CC(=O)c2sc(NC(=O)C3COc4ccccc4O3)nc2C1 (stereo not given),i,i,i,i,9.4*,i,i,i,i
SMILES,RGS4 act,MrgX1 agonist,RGS4 block,MrgX1 antagonist,MrgX1 allo act,MrgX1 PAM conf,HEK293 Ca flux,HEK293 Ca counter,HEK293 Ca cntr2
CS(=O)(=O)c1ccc2nc(NC(=O)C3COc4ccccc4O3)sc2c1 (stereo not given),i,i,i,i,6.6*,i,i,i,i
Cc1ccccc1-c1cc(C(=O)N2CCCC2)c2ccccc2n1,i,i,i,i,i,·,·,·,·
Cn1c(N)c(S(=O)(=O)N2CCCC2)c(=O)n(C)c1=O,i,i,i,i,i,·,·,·,·
C/C(N)=C(/C#N)C(=O)COC(=O)[C@@H](NC(=O)c1ccccc1Cl)C(C)C,i,i,i,i,i,·,·,·,·
Cc1ccc(-n2c(C)cc(C(=O)CSc3nncs3)c2C)cc1,i,i,i,i,7*,2.1%*,i,i,i
COC1=CC(=Cc2c(N)n3nc(CC(=O)N4CCCCC4)sc3nc2=O)C=C(OC)C1=O,i,i,i,i,i,·,·,·,·
COc1cc(NC(=O)C2CCCC2)c(OC)cc1Cl,i,i,i,i,6.6*,i,i,i,i
CC(c1ccccc1)N(CCC(c1ccccc1)C1CCOC(C)(C)C1)C(=O)c1ccco1 (stereo not given),i,i,i,i,i,·,·,·,·
O=C(Nc1ccc(Br)cc1)c1ccccc1Br,i,i,i,i,16*,i,i,i,i
O=C(c1ccccc1)c1nc[nH]c1C(=O)Nc1ccccc1,i,i,i,i,9.9*,i,i,i,i
COc1ccccc1C(=O)NC(=O)CSc1nc(C)cs1,i,i,i,i,i,·,·,·,·
CN(C)c1nc(N)nc(N(c2ccccc2)c2ccccc2)n1,i,i,i,i,7.4*,i,i,i,i
Cc1cc(C)cc(NC(=S)N2CCC(NC(=O)C3CCCCC3)CC2)c1,i,i,i,i,8.6*,i,i,i,i
O=C(c1ccc(F)cc1)n1c(NCc2ccccc2)n[nH]c1=S,i,i,i,i,7.3*,i,i,i,i
Cc1ccc(NC(=O)C(=O)NCCOc2ccc(Cl)cc2)c(C)c1,i,i,i,i,9.6*,i,i,i,i
Cc1cc(=O)n(C(C)(C)C)c(=O)n1Cc1ccccc1,i,i,i,i,i,·,·,·,·

# From PubChem
